From PubChem BioAssay
Rows were chosen to be rich in hits. Some 4% of all compounds tested hit in one or more screens of this group.
OX1R antag-1: blocks the human orexin 1 receptor. OX1R-expressing cells, FRET antagonist read-out. O43613. AID 485270. hit rate 1.8% among 330,000. inhibition, % at 6.6 µM; in the data active means inhibition mostly above about 38%, no sharp cut-off; inactive means mostly below about 40%
TAAR1 agonist: human TAAR1 agonism; CHO RD-HGA16 TAAR1, Fluo-8 calcium fluorescence; vehicle wells 0%, saturating PEA agonist 100%; Q96RJ0; hit rate 0.99% among 360,000; activation, % at 3 µM;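 active means activation above the mean activation of all test compounds in the run plus 3 SD, cut at about 38% in these data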
Target sequence (Q96RJ0 whole entry, looked up): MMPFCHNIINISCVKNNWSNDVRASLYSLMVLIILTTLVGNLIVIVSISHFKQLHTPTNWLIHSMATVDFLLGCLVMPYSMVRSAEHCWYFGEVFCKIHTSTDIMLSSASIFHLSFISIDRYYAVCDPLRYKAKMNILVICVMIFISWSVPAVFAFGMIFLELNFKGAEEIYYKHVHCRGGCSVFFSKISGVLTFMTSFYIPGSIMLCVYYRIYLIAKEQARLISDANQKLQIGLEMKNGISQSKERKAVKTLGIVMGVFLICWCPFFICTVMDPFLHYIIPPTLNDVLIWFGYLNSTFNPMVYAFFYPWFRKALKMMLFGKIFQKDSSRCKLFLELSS
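Repeats: no replicates (n 1) | Material: CHO-derived RD-HGA16 cells with stable Gα16 and human TAAR1 | Technique: Kinetic Fluo-8 calcium fluorescence | Schedule: 17-24 h seeding, 75 min 37 °C dye, 30 min RT | Evaluation: % activation from peak over basal fluorescence ratio, DMSO-to-PEA scaled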
NTR1 agonist: NTR1 (human) agonism; P30989; NTR1-U2OS beta-arrestin-GFP spot imaging, agonist mode; activation, % at 20 µM; hit rate 0.17% among 330,000;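 active means activation at or above 40% of the spot to cytoplasm intensity ratio, with at least 20 cells analyzed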
Target sequence (P30989 whole entry, looked up): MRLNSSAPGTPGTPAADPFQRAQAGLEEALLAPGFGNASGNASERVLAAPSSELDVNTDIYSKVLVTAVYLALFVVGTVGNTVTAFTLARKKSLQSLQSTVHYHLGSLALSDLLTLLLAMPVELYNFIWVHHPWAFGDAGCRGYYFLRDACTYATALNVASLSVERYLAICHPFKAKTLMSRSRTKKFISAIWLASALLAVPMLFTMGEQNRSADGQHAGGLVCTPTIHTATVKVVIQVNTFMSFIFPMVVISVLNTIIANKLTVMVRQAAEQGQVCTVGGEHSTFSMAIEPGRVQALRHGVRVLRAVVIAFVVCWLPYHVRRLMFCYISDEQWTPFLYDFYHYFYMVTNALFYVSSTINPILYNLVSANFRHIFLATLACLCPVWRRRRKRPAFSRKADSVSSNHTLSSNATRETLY
TAAR1 antagonist: antagonists of human TAAR1; CHO RD-HGA16 TAAR1, Fluo-8 calcium fluorescence, antagonist; inhibition, % at 3 µM; hit rate 1.5% among 360,000; Q96RJ0;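 active means inhibition above a per-plate cutoff, the mean inhibition of test compounds on that plate plus 3 SD, cut at about 49% in these data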
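Material: RD-HGA16 CHO cells with stable hTAAR1 and Gα16; Dosing: single nominal final test compound concentration of 3 µM; Schedule: seeding 17-24 h prior, 75-min 37 °C, 30-min RT dye loading; Detection: kinetic Fluo-8 calcium fluorescence measurement; Measure: % inhibition from peak post-agonist over basal fluorescence ratio; Benchmarks: vehicle and agonist controls.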
CHO parental Ca: signal in parental CHO cells, OX1R antagonist counter-screen. inhibition, % at 5.6 µM. parental CHO-K1, ATP-induced calcium, Fluo-8 fluorescence. AID 463079. hit rate 0.63% among 330,000;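 active means inhibition above that plate's mean sample inhibition plus 3 SD, cut at about 26% in these data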
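Material: parental CHO cells / Compound: single nominal dose of 5.6 µM per compound / Signal: Fluo-8 fluorescence / Replicates: singlicate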
OX1R antag-2: blocks the human orexin 1 receptor. O43613. CHO/OX1R cells, Fluo-8 calcium fluorescence, orexin A. inhibition, % at 5 µM. hit rate 0.43% among 330,000. AID 434989;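 active means inhibition above its plate's threshold, mean inhibition of all tested compounds on the plate plus 3 SD, cut at about 37% in these data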
nonsel antag count: nonselective antagonism, TAAR1 counter-screen; counterscreen cell line, calcium fluorescence, antagonist mode; shares compounds with TAAR1 antagonist; hit rate 77% among 2,400; inhibition, % at 3 µM; AID 651780; in the data active means inhibition above about 22%;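 further: CHO-Ga16 host cells stimulated with ATP at an EC80 level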
TAAR1 antag conf: confirmation of human TAAR1 antagonists. shares compounds with TAAR1 antagonist. hit rate 40% among 2,400. AID 651785. inhibition, % at 3 µM. TAAR1-expressing cells, fluorescence antagonist read-out; in the data active means inhibition above about 49%;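 further: CHO-Ga16 host cells challenged with agonist PEA near its EC80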
Ga16 nonsel ag: nonselective Ga16 agonist in TAAR1 antagonist counter-screen; shares compounds with TAAR1 antagonist; hit rate 18% among 2,400; Ga16-expressing cells, calcium fluorescence, agonist counterscreen; activation, % at 3 µM; AID 651953; in the data active means activation above about 12%
TAAR1 ag counter: counter-screen for human TAAR1 antagonists: TAAR1 agonists | shares compounds with TAAR1 antagonist | hTAAR1 cell line, fluorescence activation, agonist mode | activation, % at 3 µM | hit rate 2% among 2,400; in the data active means activation above about 37%;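 further: CHO cells stably expressing TAAR1 with calcium dye readout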
Numbers stand for hits.

What do the screens show for `CCn1cnc2sc(C(=O)N(Cc3ccc(N(C)C)cc3)Cc3ccco3)c(C)c2c1=O`?
OX1R antag-1: inactive; TAAR1 agonist: inactive; NTR1 agonist: inactive; TAAR1 antagonist: 54; CHO parental Ca: inactive; OX1R antag-2: inactive; nonsel antag count: 23; TAAR1 antag conf: inactive; Ga16 nonsel ag: inactive; TAAR1 ag counter: inactive

Results for O=C1CCCc2c1cc(C(=O)Nc1ccc(Br)cn1)c(=O)n2-c1ccccc1 ?
OX1R antag-1: inactive; TAAR1 agonist: inactive; NTR1 agonist: inactive; TAAR1 antagonist: 106; CHO parental Ca: inactive; OX1R antag-2: inactive; nonsel antag count: inactive; TAAR1 antag conf: inactive; Ga16 nonsel ag: inactive; TAAR1 ag counter: inactive

Results for CCOc1cc(/C=N/NC(N)=O)cc(Br)c1OCC(=O)Nc1cccc2ccccc12 ?
OX1R antag-1: inactive; TAAR1 agonist: inactive; NTR1 agonist: inactive; TAAR1 antagonist: 66; CHO parental Ca: inactive; OX1R antag-2: inactive; nonsel antag count: 31; TAAR1 antag conf: 55; Ga16 nonsel ag: 14; TAAR1 ag counter: inactive

What do the screens show for `Cc1nc2ccccc2c(=O)n1/N=C/c1cn[nH]c1-c1ccccc1`?
OX1R antag-1: inactive; TAAR1 agonist: inactive; NTR1 agonist: inactive; TAAR1 antagonist: 58; CHO parental Ca: inactive; OX1R antag-2: inactive; nonsel antag count: 27; TAAR1 antag conf: inactive; Ga16 nonsel ag: inactive; TAAR1 ag counter: inactive

How did Cc1ccccc1C(=O)N1CCN(c2ccc(NC(=O)c3ccc4c(c3)OCCO4)cc2)CC1 do in these assays?
OX1R antag-1: inactive; TAAR1 agonist: inactive; NTR1 agonist: inactive; TAAR1 antagonist: 77; CHO parental Ca: inactive; OX1R antag-2: inactive; nonsel antag count: 43; TAAR1 antag conf: 56; Ga16 nonsel ag: 17; TAAR1 ag counter: inactive

How did CCC(c1nnnn1-c1ccc2c(c1)OCCO2)N1CCN(C(=O)C2CCCO2)CC1 (stereo unspecified) do in these assays?
TAAR1 agonist: inactive; TAAR1 antagonist: inactive

What do the screens show for `CCCCCn1nc(C(=O)N(CC)c2c(N)n(CCCC)c(=O)[nH]c2=O)c2ccccc2c1=O`?
OX1R antag-1: inactive; TAAR1 agonist: inactive; NTR1 agonist: inactive; TAAR1 antagonist: inactive; CHO parental Ca: inactive; OX1R antag-2: inactive

How did COc1ccc(Nc2ccnc3ccccc23)cc1 do in these assays?
OX1R antag-1: inactive; TAAR1 agonist: inactive; NTR1 agonist: inactive; TAAR1 antagonist: inactive; CHO parental Ca: inactive; OX1R antag-2: inactive

How did Nc1c(S(=O)(=O)c2cccs2)c2nc3ccccc3nc2n1/N=C/c1cccc(O)c1 do in these assays?
OX1R antag-1: inactive; TAAR1 agonist: inactive; NTR1 agonist: inactive; TAAR1 antagonist: 52; CHO parental Ca: inactive; OX1R antag-2: inactive; nonsel antag count: 33; TAAR1 antag conf: 52; Ga16 nonsel ag: inactive; TAAR1 ag counter: inactive

What do the screens show for `COc1ccc(-c2cc(C(F)(F)F)c(C#N)c(SCC(=O)Nc3nc(C)co3)n2)cc1`?
OX1R antag-1: inactive; NTR1 agonist: inactive; CHO parental Ca: inactive; OX1R antag-2: inactive

How did CCCN1CCCCC(NC(=O)c2c(F)cccc2F)C1=O (stereo unspecified) do in these assays?
TAAR1 agonist: inactive; TAAR1 antagonist: inactive

Results for Cc1ccc(S(=O)(=O)N(C)CC(=O)OCC(=O)c2ccc3c(c2)NC(=O)CO3)cc1 ?
OX1R antag-1: inactive; TAAR1 agonist: inactive; NTR1 agonist: inactive; TAAR1 antagonist: 102; CHO parental Ca: inactive; OX1R antag-2: inactive; nonsel antag count: 26; TAAR1 antag conf: inactive; Ga16 nonsel ag: inactive; TAAR1 ag counter: inactive

What do the screens show for `COc1ccc(CCC(=O)NCCS(=O)(=O)N2CCN(c3ccccc3OC)CC2)cc1`?
OX1R antag-1: inactive; TAAR1 agonist: inactive; NTR1 agonist: inactive; TAAR1 antagonist: 59; CHO parental Ca: inactive; OX1R antag-2: inactive; nonsel antag count: 34; TAAR1 antag conf: 52; Ga16 nonsel ag: 14; TAAR1 ag counter: inactive

Results for Cc1nn(C)cc1CN(C)C(=O)c1cc(-c2ccccc2)nc2ccc(Br)cc12 ?
OX1R antag-1: inactive; TAAR1 agonist: inactive; NTR1 agonist: inactive; TAAR1 antagonist: 65; CHO parental Ca: inactive; OX1R antag-2: inactive; nonsel antag count: 37; TAAR1 antag conf: 54; Ga16 nonsel ag: inactive; TAAR1 ag counter: inactive

Results for CCCCC(NC(=O)c1ccc(C#N)cc1)C(=O)NCCC (stereo unspecified) ?
OX1R antag-1: inactive; TAAR1 agonist: inactive; NTR1 agonist: inactive; TAAR1 antagonist: inactive; CHO parental Ca: inactive; OX1R antag-2: inactive

How did CC(=O)c1cccc(NC(=O)c2ccc3ccccc3c2)c1 do in these assays?
OX1R antag-1: inactive; TAAR1 agonist: inactive; NTR1 agonist: inactive; TAAR1 antagonist: inactive; CHO parental Ca: inactive; OX1R antag-2: inactive

What do the screens show for `COc1ccc(S(=O)(=O)N(C)CC(=O)NCc2ccccc2)cc1OC`?
OX1R antag-1: inactive; TAAR1 agonist: inactive; NTR1 agonist: inactive; TAAR1 antagonist: 92; CHO parental Ca: inactive; OX1R antag-2: inactive; nonsel antag count: inactive; TAAR1 antag conf: inactive; Ga16 nonsel ag: inactive; TAAR1 ag counter: inactive

What do the screens show for `O=C1C(NS(=O)(=O)c2cccs2)=C(N2CCN(Cc3ccccc3)CC2)C(=O)c2ccccc21`?
OX1R antag-1: inactive; TAAR1 agonist: inactive; NTR1 agonist: inactive; TAAR1 antagonist: 71; CHO parental Ca: inactive; OX1R antag-2: inactive; nonsel antag count: 30; TAAR1 antag conf: 49; Ga16 nonsel ag: inactive; TAAR1 ag counter: inactive

Results for CN1C[C@H](C(=O)N[C@]2(C)O[C@@]3(O)[C@@H]4CCCN4C(=O)[C@H](Cc4ccccc4)N3C2=O)CC2c3cccc4[nH]cc(c34)C[C@H]21 (stereo partly specified) ?
OX1R antag-1: inactive; TAAR1 agonist: inactive; NTR1 agonist: inactive; TAAR1 antagonist: inactive; CHO parental Ca: inactive; OX1R antag-2: inactive

How did COc1ccc(/C=C/C(=O)OCC(=O)NC2CCCC(C)C2C)c(OC)c1 (stereo unspecified) do in these assays?
OX1R antag-1: inactive; TAAR1 agonist: inactive; NTR1 agonist: inactive; TAAR1 antagonist: inactive; CHO parental Ca: inactive; OX1R antag-2: inactive

What do the screens show for `O=S(=O)(NCc1cc(-c2ccc(Cl)cc2)no1)c1ccccc1`?
OX1R antag-1: inactive; TAAR1 agonist: inactive; NTR1 agonist: inactive; TAAR1 antagonist: inactive; CHO parental Ca: inactive; OX1R antag-2: inactive
